Results published in the EternaBench riboswitch data.

Tested on: MS2 coat protein
Assay: apparent Kd, MS2 coat protein; higher = weaker binding; RNA-MaP array; FMN 200 µM where present
Method in brief: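 Binding was read on Illumina sequencing-chip clusters where stalled E. coli RNA polymerase had transcribed each design. A titration of SNAP-549-labelled MS2 coat protein began at 0.7 or 1.5 nM and doubled to 3 µM, once without ligand and once with constant ligand, in 100 mM Tris-HCl pH 7.5, 80 mM KCl, 4 mM MgCl2, BSA, DTT, yeast tRNA and Tween-20. The apparent Kd is the median of filtered per-cluster binding-curve fits, based on green signal normalised to red-channel RNA signal and control-cluster median Fmax.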

[1] = designed as: OFF switch for flavin mononucleotide, no ligand
[2] = ligand present: flavin mononucleotide, designed as: OFF switch for flavin mononucleotide
[3] = designed as: ON switch for flavin mononucleotide, no ligand
[4] = ligand present: flavin mononucleotide, designed as: ON switch for flavin mononucleotide

Row | Sequence | apparent Kd [1] [nM] | apparent Kd [2] [nM] | apparent Kd [3] [nM] | apparent Kd [4] [nM]
1 | GCUACGUCAGGAUAUCUGAUGUCUAACUUCGGUUAGACAUCAGAGAAGGGACAUGAGGAUCACCCAUGUAGCAG | 114 | 112 | – | –
2 | GUACUACAUGAGGAUCACCCAUGUACAAAUGUACGAGGAUAUGCAUGGACGAAAGUUGGUGCAGAAGGCGUAGUAC | – | – | 24.9 | 24
3 | AACAUGGUCCAGAAGGGCUAUUUAUUUAAUUAUUAUUUAGAACAGCAUAGCAGGAUAUGGUUAACAUGAGGAUCACCCAUGUAC | – | – | 16 | 11.5
4 | UCCUCUUUGAAGAAGGCGUGGCCAUGCAAGCCGCGAGGAUAUUCACAUGAGGAUCACCCAUGUGGAUUUCAGUCCGCUCAAAAC | 13.4 | 68 | – | –
5 | AAGAAGUGAGGAUAUCCUGCUCGUCACUUGCGUGAUGAGUAGGAGAAGGCACAUGAGGAUCACCCAUGUAAAGA | 37.4 | 41.6 | – | –
6 | UUUUUGUGAGGAUAUCAGUAGUAAAAAAAUAAAAUUACUACUGAGAAGGCACAUGAGGAUCACCCAUGUUUUUU | 41.7 | 96.5 | – | –
7 | GAAGUAUCCAAUAACAUGAGGAUCACCCAUGUCAAAAGACGGGAGGAUAUUGAUCUGAAGAAGAUCAAGAAGGCCUGGUGCUAA | – | – | 19.2 | 11.1
8 | ACGUCGAGCCAGAAGGCAACAUGAGGAUCACCCAUGUAGUCCGGCUCGUGUUGAGGAUAUGGCACCCACGCGGAAGGCGCAGGU | 5.54 | 7.19 | – | –
9 | GGGAAGUGAGGAUAUAUGAGAGAGGCUGAACCGGACGAGAAGUAGAAGGCACAUGAGGAUCACCCAUGUAGGGA | 118 | 86 | – | –
10 | AUGCUAGUGUGAGGAUAUCAACAUGAGGAUCACCCAUGUUGGAAGUACACGACAUGCGGUACAUCUGAGAAGGUACAUUAGCAU | 29.1 | 52 | – | –
11 | UUUUAGUCAGGAUAUACAUUUUUUUAUUUAUUUAUAAUAUUACAUGAGGAUCACCCAUGUAGAAGGGACAUUUU | 31.8 | 26.5 | – | –
12 | CCGGCUUAGUAGGAUAUCAGAGUCGAAAGACUCUGAGAAGGACUAACAUGAGGAUCACCCAUGUGUCCUACCGG | 15.9 | 36 | – | –
13 | UGCCGUUUAGGAUAUACAUGAGGAUCACCCAUGUGACACACAUAUUUUACAAAACCAUGUAGAAGGAAACGGCA | 104 | 512 | – | –
14 | GUAGCAUACCGAGGAUAUUCAUAGAAUAAAUAAACAUGAGGAUCACCCAUGUGGCGAAAGCCUAGGGAGAAGGCGGAAUGCUAC | – | – | 183 | 20.3
15 | AUGGUACAUGAGGAUCACCCAUGUUAGGAUAUCGCGUGAUCUAAAACUAAGAGACACACGAGAAGGGACGACAU | 176 | 104 | – | –
16 | UGGAUGGUAUGAGGAUAUGCGCGCGAAACGCGCGCAGAAGGCGUGUCAAUAGACAUGAGGAUCACCCAUGUAUUAUCCAUCCAA | – | – | 130 | 12.3
17 | GGAUGACAUAGUCAUCCUUAACGAACAUGAGGAUCACCCAUGUAGGAUAUGCUACUCAAAGAGUAGCAGAAGGGCGUGUGUCUU | 42.6 | 49 | – | –
18 | GUAAUCAGUAAUAAAAGCCCGGGCGCAGAAGGCCAGACACAUGAGGAUCACCCAUGUAUCCCUAUGGAGGAUAUGUGUCACGUG | – | – | 72.8 | 22.9
19 | CUUAGACAUGAGGAUCACCCAUGUGAGGAUAUGAUGCAGCAGUGGUCUACGCUGUGCAUCAGAAGGCACAUAUG | 120 | 155 | – | –

Row | Sequence | apparent Kd [1] [nM] | apparent Kd [2] [nM] | apparent Kd [3] [nM] | apparent Kd [4] [nM]
20 | UAAUUGUGAGGAUAUUCGUUUUACACGGAGACGUGUAGAACGGAGAAGGCACAUGAGGAUCACCCAUGUUCCUU | 18 | 100 | – | –
21 | AGCAUGGUAGGAUAUACGGAGCAUUAGGGUUUGUUAUGUGGACAUGAGGAUCACCCAUGUAGAAGGGCCGUGCA | 38.6 | 60 | – | –
22 | UUGGGAUGCAAGAAGGGUGACAUGAGGAUCACCCAUGUGUUGUGAAUUCUCGAGAUUUUAUGACCAUAGGAUAUUGCACCGAAC | – | – | 28.5 | 12.2
23 | AUCUCGUCAGGAUAUGACUACAUAAAAAAUAAAAAAUGUAGUCAGAAGGGACAUGAGGAUCACCCAUGUACCAA | 19.1 | 18.4 | – | –
24 | AAGAAGUGAGGAUAUGCUGCUCGUCACUUGCGUGAUGAGUAGCAGAAGGCACAUGAGGAUCACCCAUGUGAAGA | 25.1 | 42.2 | – | –
25 | GGAACUCAUGUAGGAUAUGCAUGGCGAAGCUACGCAGAAGGACAUGAGGAUCACCCAUGUUCUAGCGUCUGGAUACAGAUGCAA | 169 | 130 | – | –
26 | GCCCUCCCUGAGGAUAUUAUCUGGUUCGAUUGAUAAGAAGGCAGUACAUGAGGAUCACCCAUGUGGUUCGUUUG | 108 | 285 | – | –
27 | GGGUACAUGGGAGGAUAUGGGAAGAUACAUGAGGAUCACCCAUGUUUAAGAAUGCCGAGAGGCAACUAGAAGGCCCAUGUACCG | – | – | 1040 | 49
28 | GCCUUAUCUGUCAGGAUAUACAAUAAAAUAUUUUUGUAGAAGGGACAUGAGGAUCACCCAUGUACAUUACAUUG | 42 | 262 | – | –
29 | UUAGAAAUGUUAGGAUAUUAAUAUUUUUUUAGUAUGAUCUACAUGAGGAUCACCCAUGUUAAAAUUAAGAAGGAACAUUUUAUU | 69.7 | 56.9 | – | –
30 | ACUGCAUAGGCAGGAUAUGCAAAAGCAGAUGCAAAGCAUUUGUAAAACACAUGAGGAUCACCCAUGUAGAAGGGCCUGUGCAGU | 21 | 20.7 | – | –
31 | CAUGUCCUCACAGGAUAUGCUGGACUUUGUCCAGCAGAAGGGUGAACAUGAGGAUCACCCAUGUAGUGGACAUGUAUAUUUAAU | – | – | 543 | 276
32 | AAUUAAUUAAUACAUGAGGAUCACCCAUGUAAUUAUUAGAUCUAGGAUAUCAGCUCGAUUAGAGCUGAGAAGGAGAUCACAUGU | – | – | 18.5 | 14.8
33 | UGUCGGAGCAGAGGAUAUUACAUGAGGAUCACCCAUGUAAUAAAUGGAAGCUGGAAACAGCAAUGUAAGAAGGCUGCUCCGACA | 17.4 | 47.9 | – | –
34 | UGUCGGCGCAGAGGAUAUUACAUGAGGAUCACCCAUGUAUGAACCAAUAGCUGGAAACAGCAAUGUAAGAAGGCUGCUCCGACA | 12.5 | 154 | – | –
35 | GUAGCUAUCGGAGGAUAUUCAUACCGGAAACGGACAUGAGGAUCACCCAUGUGGCGAAAGCCUUGGGAGAAGGCCGAUAGCUAC | – | – | 601 | 20.8
36 | CUAGUACAUGAGGAUCACCCAUGUCAGGAUAUUGGAUAUGCCUUGGAAUACGUGUUUACAAGAAGGGACUAUAG | 18.7 | 19.2 | – | –
37 | AAGAUGCGGAUAGGAUAUGGAGAGAAAGAAAGACCAGAAGGAUUGGUCAUAUAACAUGAGGAUCACCCAUGUAUAUGUUGUGAA | 19.9 | 16.6 | – | –
38 | AAAAAACAUGAGGAUCACCCAUGUCAAAAGACAUGAGGAUAUGUACAGACUUCGGUCUGUACAGAAGGCAUGUAAA | – | – | 321 | 30.8

Row | Sequence | apparent Kd [1] [nM] | apparent Kd [2] [nM] | apparent Kd [3] [nM] | apparent Kd [4] [nM]
39 | AAAUUUAACGAAGGAUAUACUAACAUGAGGAUCACCCAUGUGUGUUUCGUGUUACUGAAAUUCGGGUAGAAGGUCGUAUACAUA | 80.4 | 33.7 | – | –
40 | GAUAGGACAGAGAAGGACGUAGCUAGAGAUACUAGCAUAAGAACCUUUACAUGAGGAUCACCCAUGUAGGAUAUCUGUCCUAUC | 5.88 | 6.89 | – | –
41 | GUUUAGUGAGGAUAUGUGGCUUCGAUCGUGCGCGGUCUGCUACAGAAGGCACAUGAGGAUCACCCAUGUUUCUC | 173 | 527 | – | –
42 | GCCGAACAUGAGGAUCACCCAUGUCCGGGUAGUCAAGGAUAUGGGUAGGCAAUGCCGUGGCCAGAAGGUGGCUAUC | – | – | 97.6 | 30.9
43 | AUUAACUACAUAGGAUAUUGAUACAUGAGGAUCACCCAUGUCACCCAUGUUUAUUUAUCAAUUGACAAGAAGGAUGUGGUUACA | – | – | 69.8 | 46.5
44 | GGGUACAUCGGAGGAUAUCAUGUAAAUACAUGAGGAUCACCCAUGUCGAUGGAGACAUCAGAGAUUGAGAAGGCCGAUGUACCG | – | – | 14.9 | 6.15
45 | GCCAUCACGUGAGGAUAUGCUCCCGUUUCGGGAGCAGAAGGCAUGUCAUCAGACAUGAGGAUCACCCAUGUAGUUAAGAUGGCA | – | – | 43.6 | 13.1
46 | GUCAGUGUGGUAGGAUAUCGAAACGGUCAGUUACGAGAAGGGCUACAUGAGGAUCACCCAUGUAUCCAAGAUCGGCUUACAGCA | 5.87 | 5.92 | – | –
47 | UUUGUGUAAGGAUAUCACUACCGGGUCCGGACGCCCGCAGAUGAGAAGGUACAUGAGGAUCACCCAUGUCCCUA | 19.7 | 26.4 | – | –
48 | UGUGCGUCAGGAUAUUCUACUUAUUACAUGAGGAUCACCCAUGUGUAUGUACAAGGGUGUGAAGAAGGGACUUGUC | 935 | 305 | – | –
49 | GGGUACAUCGGAGGAUAUCAUGUAAAUACAUGAGGAUCACCCAUGUCGAUGGAGACAUCGGAUAUUGAGAAGGCCGAUGUACCG | – | – | 18.7 | 5.46
50 | AAAAAGGCAGGAUAUACAUGAGGAUCACCCAUGUAAAGAAAGAAAGAGGUGAAAGAAAGUAGAAGGGCCAAAAA | 160 | 179 | – | –
51 | UUUGGGUGGCUGGAGGAUAUCCUGGUUGUUACAUGAGGAUCACCCAUGUGCCGCGCGGUUCGCGAGGAGAAGGCUGGCGGCCGUU | – | – | 147 | 33.6
52 | GUGCCAUAUGAGAAGGCGAUCAUGAAACAUGAUCGAGGAUAUCAUGAAAACAUGAGGAUCACCCAUGUAUGGGUAUUAAGGUAC | – | – | 64.3 | 28.9
53 | UGGAGGUCAGGAUAUGCAUGGCGGGACUUGCGUCGUGGCGUGCAGAAGGGACAUGAGGAUCACCCAUGUGGAGU | 112 | 77.4 | – | –
54 | AAAACGUCAGGAUAUCCAAUAUAUGACAUGAGGAUCACCCAUGUUUCCACUCGUACCUCCGGAGAAGGGACUUUUU | 42.6 | 39.4 | – | –
55 | CCUCCACAGGAGGAUAUCAUCAAACUAUUGUGAUGAGAAGGCCUGACAUGAGGAUCACCCAUGUUAUCGUGAUG | 56 | 185 | – | –
56 | GUUGGCUGAGGAUAUGCUUGCGUGCGUUUGUGUCGCGGGUGACAUGAGGAUCACCCAUGUAGAAGGUGGUCGGC | 1530 | 980 | – | –
